# Reference: ChEMBL document CHEMBL4007461, “Synthesis, Antiviral Potency, in Vitro ADMET, and X-ray Structure of Potent CD4 Mimics as Entry Inhibitors That Target the Phe43 Cavity of HIV-1 gp120” (J Med Chem, 2017)
# What was measured:
# [1] = test system: Human immunodeficiency virus 1; assay: Antiviral activity against HIV1 HXB2 pseudovirus infected in human TZM-bl cells assessed as inhibition of viral entry treated 4 hrs post infection measured after 48 hrs by luciferase reporter gene assay; type: functional
# [2] = Inhibition of HIV1 reverse transcriptase by colorimetric assay; parameters: species or system Human immunodeficiency virus 1
# Summary of the method: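 HIV-1 reverse transcriptase activity measured with a commercial colorimetric reverse transcriptase kit, following the maker's instructions.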
# [3] = test system: Human immunodeficiency virus 1
# Cytochrome P450 3A4 = Cytochrome P450 3A4 (Homo sapiens, UniProt P08684); assay: Inhibition of CYP3A4 in human liver microsomes using midazolam as substrate after 5 mins in presence of NADPH by LC-MS/MS analysis; type: ADME
# [4] = Apparent permeability from basolateral to apical side in human Caco2 cells at 10 uM at pH 7.4 by LC-MS/MS analysis; type: ADME, cell-based; settings: Caco-2, pH 7.4
# Summary of the method: (§1)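 Caco-2 cells, passage 40-60, seeded on Transwell inserts at 1 x 10^5 cells/cm2 and grown 20 days in DMEM. Monolayers equilibrated 40 min in HBSS. Donor: compound at 10 µM final, 1% DMSO, in HBSS pH 7.4 with lucifer yellow as integrity marker. Sampled at 120 min, A-B and B-A, in duplicate, by LC-MS/MS. Papp = (dQ/dt)/(C0 × A); efflux ratio = Papp(B-A)/Papp(A-B).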
# [5] = Inhibition of CYP1A in human liver microsomes using ethoxyresorufin as substrate after 5 mins in presence of NADPH by LC-MS/MS analysis
# [6] = test system: Human immunodeficiency virus 1; assay: microbe, parasite or virus in culture; settings: Human immunodeficiency virus 1, subtype C CAP210.2.00.E8
# Cytochrome P450 2D6 = Cytochrome P450 2D6 (Homo sapiens, UniProt P10635); assay: Inhibition of CYP2D6 in human liver microsomes using dextromethorphan as substrate after 5 mins in presence of NADPH by LC-MS/MS analysis; type: ADME
# [7] = test system: Human immunodeficiency virus 1; assay: Antiviral activity against ENV pseudotyped CCR5-tropic HIV1 subtype D QA013.70I.ENV.M12; type: functional; settings: Human immunodeficiency virus 1, subtype D QA013.70I.ENV.M12
# Summary of the method: (§2)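 Env-pseudotyped viruses made by co-transfecting HEK293T cells with an Env-deleted pSG3 backbone (8 µg) and an Env-expression plasmid (8 µg). Supernatants were harvested 2 days after transfection, filtered, titered and stored at −80 °C. They were used for single-cycle infection, and IC50 was taken from percent inhibition.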
# [8] = test system: Vesicular stomatitis virus; assay: Antiviral activity against G-glycoprotein expressing VSV; type: functional
# Summary of the method: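 VSV-G pseudovirus made in HEK293T cells from pVPack-VSV-G, MLV gag-pol pVPack-GP and pFB-luc plasmids. Virus was preincubated 30 min with graded compound concentrations, then added to U87-CD4-CXCR4 cells (1 x 10^4/well, plated overnight).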
# [9] = test system: Human immunodeficiency virus 1; assay: microbe, parasite or virus in culture; settings: Human immunodeficiency virus 1, subtype C 6055-2, clone 3
# [10] = test system: Human immunodeficiency virus 1; assay: microbe, parasite or virus in culture; settings: Human immunodeficiency virus 1, subtype D/A BF535.W6M.ENV.A1
# MT2 = assay: Cytotoxicity against human MT2 cells incubated for 4 days by XTT assay; type: cell-based; settings: mt2, 96 h, 96 h
# Summary of the method: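 Run alongside the MT-2 multicycle infection assay. Compound at graded concentrations mixed with an equal volume of MT-2 cells (10^5 cells/ml). Medium replaced next day and culture continued four days.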
# [11] = test system: Human immunodeficiency virus 1; assay: Antiviral activity against ENV pseudotyped CCR5-tropic HIV1 p9021_14.B2.4571; type: functional; settings: Human immunodeficiency virus 1, p9021_14.B2.4571
# [12] = test system: Human immunodeficiency virus 1; assay: microbe, parasite or virus in culture; settings: Human immunodeficiency virus 1, subtype C Du 172, clone 17
# Cytochrome P450 2C19 = Cytochrome P450 2C19 (Homo sapiens, UniProt P33261); assay: Inhibition of CYP2C19 in human liver microsomes using mephenytoin as substrate after 60 mins in presence of NADPH by LC-MS/MS analysis; type: ADME
# [13] = test system: Human immunodeficiency virus 1; remark: listed apart in the source
# [14] = test system: Human immunodeficiency virus 1; assay: microbe, parasite or virus in culture; settings: Human immunodeficiency virus 1, subtype B p1058_11.B11.1550
# Cytochrome P450 2C9 = Cytochrome P450 2C9 (Homo sapiens, UniProt P11712); assay: Inhibition of CYP2C9 in human liver microsomes using tolbutamide as substrate after 60 mins in presence of NADPH by LC-MS/MS analysis; type: ADME
# [15] = test system: Human immunodeficiency virus 1; assay: Antiviral activity against HIV1 3B infected in human MT2 cells assessed as inhibition of p24 antigen production pretreated with virus for 30 mins followed by 4 days incubation with cells by sandwich ELISA based multicycle infection assay; type: functional, cell-based
# Summary of the method: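 MT-2 cells were infected with HIV-1 IIIB at 100 TCID50 and preincubated 30 min with graded compound concentrations. Medium was replaced next day. Supernatants were collected 4 days post-infection, lysed with equal volume 5% Triton X-100, and p24 was measured by sandwich ELISA. IC50 came from percent inhibition of p24.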
# [16] = test system: Human immunodeficiency virus 1; assay: microbe, parasite or virus in culture; settings: Human immunodeficiency virus 1, subtype A/G CRF02_AG clone 263
# [17] = test system: Human immunodeficiency virus 1; assay: microbe, parasite or virus in culture; settings: Human immunodeficiency virus 1, subtype C QB099.391 M.ENV.B1
# [18] = Metabolic stability in human liver microsomes assessed as compound remaining at 45 mins in presence of NADPH by LC-MS/MS analysis; type: ADME, microsome; settings: read-out: Stability
# [19] = test system: Human immunodeficiency virus 1; assay: microbe, parasite or virus in culture; settings: Human immunodeficiency virus 1, subtype A/E CRF01_AE clone 269
# [20] = test system: Human immunodeficiency virus 1; assay: microbe, parasite or virus in culture; settings: Human immunodeficiency virus 1, subtype C ZM109F.PB4
# [21] = Apparent permeability from apical to basolateral side in human Caco2 cells at 10 uM at pH 7.4 by LC-MS/MS analysis; type: ADME, cell-based; settings: Caco-2, pH 7.4; summary of the method: as §1
# [22] = test system: Human immunodeficiency virus 1; assay: Antiviral activity against ENV pseudotyped CCR5-tropic HIV1 subtype C 25711-2, clone 4; type: functional; settings: Human immunodeficiency virus 1, subtype C 25711-2, clone 4
# [23] = Aqueous solubility of the compound at 1 to 100 uM in PBS at pH 7.4 after 2 hrs by turbidimetric analysis; type: physicochemical
# Summary of the method: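 DMSO stocks diluted 1:100 into phosphate-buffered saline pH 7.4, giving 1, 3, 10, 30 and 100 µM final in 1% DMSO. Seven replicate wells per concentration, incubated 2 h at 37 °C, absorbance read at 620 nm. Solubility taken as the concentration giving absorbance above the 1% DMSO vehicle.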
# [24] = Intrinsic clearance in human liver microsomes assessed per mg protein in presence of NADPH by LC-MS/MS analysis; type: ADME, microsome; settings: read-out: CLH
# TZM = assay: (§3) Cytotoxicity against human TZM-bl cells incubated for 3 days by XTT assay; type: cell-based; settings: tzm, 72 h
# Summary of the method: (§4)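 TZM-bl cells, 1 x 10^4/well, cultured overnight at 37 °C. Compounds added at graded concentrations for three days.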
# [25] = Inhibition of HIV1 HXB2 gp120-mediated cell to cell fusion using human MAGI-CCR5 cells as indicator cells and Env/Tat-expressing HL2/3 cells as effector cells preincubated with MAGI-CCR5 cells for 1 hr followed by HL2/3 cells addition by beta-galactosidase reporter gene assay; settings: Human immunodeficiency virus 1, HXB2
# [26] = target: Voltage-gated inwardly rectifying potassium channel KCNH2 (Homo sapiens, UniProt Q12809); assay: Inhibition of human ERG expressed in CHO cells by patch clamp electrophysiology assay; type: cell-based
# [27] = test system: Human immunodeficiency virus 1; assay: Antiviral activity against ENV pseudotyped CCR5-tropic HIV1 p1054.TC4.1499; type: functional
# [28] = test system: Human immunodeficiency virus 1; assay: Antiviral activity against ENV pseudotyped CCR5-tropic HIV1 p9014_01.TBI.4769; type: functional; settings: Human immunodeficiency virus 1, p9014_01.TBI.4769; summary of the method: as §2
# [29] = test system: Human immunodeficiency virus 1; assay: Antiviral activity against ENV pseudotyped CCR5-tropic HIV1 subtype C 225925-2, clone 22; type: functional; settings: Human immunodeficiency virus 1, subtype C 225925-2, clone 22; summary of the method: as §2
# [30] = Unbound fraction in human plasma at 5 uM by LC-MS/MS based equilibrium dialysis; type: ADME, cell-free
# [31] = test system: Human immunodeficiency virus 1; assay: microbe, parasite or virus in culture; settings: Human immunodeficiency virus 1, subtype A/G CRF02_AG clone 278
# [32] = test system: Human immunodeficiency virus 1; assay: microbe, parasite or virus in culture; settings: Human immunodeficiency virus 1, subtype A2/D QG393.60M.ENV.B8
# [33] = test system: Human immunodeficiency virus 1; assay: Antiviral activity against ENV pseudotyped CCR5-tropic HIV1 subtype C 6936-2, clone 21; type: functional; settings: Human immunodeficiency virus 1, subtype C 6936-2, clone 21; summary of the method: as §2
# [34] = test system: Human immunodeficiency virus 1; assay: Antiviral activity against ENV pseudotyped CCR5-tropic HIV1 subtype D QD435.100M.ENV.A4; type: functional; settings: Human immunodeficiency virus 1, subtype D QD435.100M.ENV.A4; summary of the method: as §2
# [35] = test system: Human immunodeficiency virus 1; assay: microbe, parasite or virus in culture; settings: Human immunodeficiency virus 1, subtype A QB726.70M.ENV.C4
# [36] = test system: Human immunodeficiency virus 1; assay: microbe, parasite or virus in culture; settings: Human immunodeficiency virus 1, subtype C Du422, clone 1
# [37] = as §3; type: cell-based; settings: TZM-bl cells; summary of the method: as §4
# [38] = test system: Human immunodeficiency virus 1; assay: Antiviral activity against ENV pseudotyped CCR5-tropic HIV1 subtype D QD435.100M.ENV.E1; type: functional; settings: Human immunodeficiency virus 1, subtype D QD435.100M.ENV.E1
# [39] = test system: Human immunodeficiency virus 1; assay: microbe, parasite or virus in culture; settings: Human immunodeficiency virus 1, AC10.0, clone 29
# [40] = test system: Human immunodeficiency virus 1; assay: microbe, parasite or virus in culture; settings: Human immunodeficiency virus 1, pCAAN5342 clone A2
# Chain of Cytochrome P450 2C9 (P11712 whole entry): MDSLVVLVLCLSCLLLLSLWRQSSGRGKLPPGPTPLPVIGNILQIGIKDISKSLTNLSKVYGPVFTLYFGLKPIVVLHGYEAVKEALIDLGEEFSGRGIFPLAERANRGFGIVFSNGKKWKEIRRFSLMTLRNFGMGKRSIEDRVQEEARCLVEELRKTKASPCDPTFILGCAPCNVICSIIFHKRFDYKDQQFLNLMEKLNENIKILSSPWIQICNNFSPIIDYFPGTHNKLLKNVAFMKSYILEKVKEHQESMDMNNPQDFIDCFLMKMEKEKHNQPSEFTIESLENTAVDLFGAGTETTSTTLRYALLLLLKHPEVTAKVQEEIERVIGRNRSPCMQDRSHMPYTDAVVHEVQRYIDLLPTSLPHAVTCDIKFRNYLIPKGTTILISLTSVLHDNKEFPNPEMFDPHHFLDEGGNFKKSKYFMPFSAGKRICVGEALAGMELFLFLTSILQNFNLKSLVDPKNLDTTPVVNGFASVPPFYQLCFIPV
# Chain of Cytochrome P450 2D6 (P10635 whole entry): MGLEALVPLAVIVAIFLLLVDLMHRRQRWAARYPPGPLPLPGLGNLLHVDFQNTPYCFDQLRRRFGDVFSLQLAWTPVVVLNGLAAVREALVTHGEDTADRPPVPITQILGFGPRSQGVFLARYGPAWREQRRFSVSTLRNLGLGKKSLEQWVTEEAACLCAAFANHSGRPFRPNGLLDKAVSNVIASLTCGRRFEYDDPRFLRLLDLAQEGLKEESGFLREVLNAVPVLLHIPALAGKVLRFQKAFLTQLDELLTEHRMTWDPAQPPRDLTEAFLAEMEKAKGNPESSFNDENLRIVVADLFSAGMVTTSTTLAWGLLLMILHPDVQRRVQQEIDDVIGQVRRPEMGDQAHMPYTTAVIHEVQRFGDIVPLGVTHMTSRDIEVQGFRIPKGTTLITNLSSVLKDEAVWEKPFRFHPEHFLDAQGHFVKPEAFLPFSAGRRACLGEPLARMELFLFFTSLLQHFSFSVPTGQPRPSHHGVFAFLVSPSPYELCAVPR
# Chain of Cytochrome P450 3A4 (P08684 whole entry): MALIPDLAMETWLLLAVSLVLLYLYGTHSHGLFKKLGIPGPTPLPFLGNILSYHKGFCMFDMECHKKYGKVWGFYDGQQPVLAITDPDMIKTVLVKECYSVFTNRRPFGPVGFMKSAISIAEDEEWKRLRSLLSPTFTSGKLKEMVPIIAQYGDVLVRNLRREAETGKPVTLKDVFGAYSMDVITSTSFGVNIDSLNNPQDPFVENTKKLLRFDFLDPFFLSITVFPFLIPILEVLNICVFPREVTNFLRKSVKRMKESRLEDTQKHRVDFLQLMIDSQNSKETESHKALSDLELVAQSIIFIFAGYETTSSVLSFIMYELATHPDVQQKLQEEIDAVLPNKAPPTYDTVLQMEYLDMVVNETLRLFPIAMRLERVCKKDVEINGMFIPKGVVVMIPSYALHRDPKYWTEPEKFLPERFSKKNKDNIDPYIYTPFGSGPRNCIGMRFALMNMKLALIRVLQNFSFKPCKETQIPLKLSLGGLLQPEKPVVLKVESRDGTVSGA
# Chain of Voltage-gated inwardly rectifying potassium channel KCNH2 (Q12809 whole entry): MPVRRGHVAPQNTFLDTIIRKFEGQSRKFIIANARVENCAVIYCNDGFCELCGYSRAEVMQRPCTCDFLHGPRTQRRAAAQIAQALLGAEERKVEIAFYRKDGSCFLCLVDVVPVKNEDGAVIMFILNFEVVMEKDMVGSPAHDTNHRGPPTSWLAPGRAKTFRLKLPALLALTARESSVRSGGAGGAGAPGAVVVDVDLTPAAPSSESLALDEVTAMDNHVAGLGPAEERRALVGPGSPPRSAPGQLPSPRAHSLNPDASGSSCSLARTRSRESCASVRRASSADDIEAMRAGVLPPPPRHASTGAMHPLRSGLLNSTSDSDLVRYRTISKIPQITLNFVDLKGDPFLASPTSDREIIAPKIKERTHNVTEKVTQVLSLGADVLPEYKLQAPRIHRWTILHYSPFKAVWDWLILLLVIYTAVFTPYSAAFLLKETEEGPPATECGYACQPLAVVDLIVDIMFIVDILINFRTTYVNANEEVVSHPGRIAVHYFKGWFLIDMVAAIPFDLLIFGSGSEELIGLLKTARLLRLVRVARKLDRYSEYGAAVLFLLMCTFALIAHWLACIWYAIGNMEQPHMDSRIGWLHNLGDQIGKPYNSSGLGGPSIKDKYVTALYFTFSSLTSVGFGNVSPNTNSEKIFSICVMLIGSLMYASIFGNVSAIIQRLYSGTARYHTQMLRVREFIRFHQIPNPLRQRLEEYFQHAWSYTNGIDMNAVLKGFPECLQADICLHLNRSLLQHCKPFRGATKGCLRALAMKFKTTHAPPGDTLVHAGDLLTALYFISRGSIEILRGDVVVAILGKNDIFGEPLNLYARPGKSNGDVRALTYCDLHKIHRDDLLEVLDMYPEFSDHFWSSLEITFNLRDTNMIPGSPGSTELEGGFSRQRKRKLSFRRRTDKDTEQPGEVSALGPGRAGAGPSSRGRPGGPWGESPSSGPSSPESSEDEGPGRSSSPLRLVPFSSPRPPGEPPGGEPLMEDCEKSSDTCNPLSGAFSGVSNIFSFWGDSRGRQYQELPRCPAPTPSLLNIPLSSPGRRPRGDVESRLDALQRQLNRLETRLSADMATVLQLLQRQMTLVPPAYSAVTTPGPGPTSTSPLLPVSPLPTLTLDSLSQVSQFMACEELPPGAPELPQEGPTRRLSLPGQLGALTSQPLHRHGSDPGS
# Chain of Cytochrome P450 2C19 (P33261 whole entry): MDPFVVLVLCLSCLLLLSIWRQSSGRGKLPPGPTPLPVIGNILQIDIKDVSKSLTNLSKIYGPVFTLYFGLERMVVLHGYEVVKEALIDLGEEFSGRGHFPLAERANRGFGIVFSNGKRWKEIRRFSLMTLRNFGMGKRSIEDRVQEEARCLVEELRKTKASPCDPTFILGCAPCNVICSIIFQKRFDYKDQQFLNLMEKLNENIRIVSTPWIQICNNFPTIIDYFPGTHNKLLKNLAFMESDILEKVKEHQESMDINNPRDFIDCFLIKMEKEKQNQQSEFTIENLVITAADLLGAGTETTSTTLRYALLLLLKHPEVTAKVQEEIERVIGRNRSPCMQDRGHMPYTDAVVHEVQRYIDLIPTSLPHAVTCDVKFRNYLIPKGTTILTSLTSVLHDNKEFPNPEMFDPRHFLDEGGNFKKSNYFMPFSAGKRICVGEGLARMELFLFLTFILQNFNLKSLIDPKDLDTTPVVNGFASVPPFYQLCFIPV
SMILES,IC50 [2] [nM],IC50 (Cytochrome P450 3A4) [nM],Papp B→A at 10 µM [4] [×10⁻⁶ cm/s],IC50 [5] [nM],IC50 (Cytochrome P450 2D6) [nM],IC50 [7] [nM],IC50 [8] [nM],IC50 [10] [nM],CC50 (MT2) [nM],IC50 [11] [nM],IC50 (Cytochrome P450 2C19) [nM],IC50 (Cytochrome P450 2C9) [nM],IC50 [16] [nM],IC50 [17] [nM],remaining at […] [18] [%],Papp A→B at 10 µM [21] [×10⁻⁶ cm/s],IC50 [22] [nM],solubility kinetic at 2 h [23] [µM],microsomal CLint [24] [µL/min/mg],IC50 [25] [nM],also measured
Cc1cn([C@H]2C[C@H](N=[N+]=[N-])[C@@H](CO)O2)c(=O)[nH]c1=O [ZIDOVUDINE],–,–,–,–,–,–,–,–,–,–,–,–,–,–,–,–,–,–,–,–,inhibition (INH) [1]: 50%
Cc1ccc(-c2ccc(C(=O)NC(CN)c3ncc(CO)s3)[nH]2)cc1F (stereo in doubt),7200,> 25000,19.5,8010,> 25000,240,42900,550,38000,220,> 25000,> 25000,500,350,101,2.56,300,> 100,< 10,8300,IC50 [3]: 400 nM; IC50 [6]: 490 nM; IC50 [9]: 220 nM; IC50 [12]: 620 nM; IC50 [13]: 400 nM; IC50 [14]: 280 nM; IC50 [15]: 760 nM; IC50 [19]: 300 nM; IC50 [20]: 200 nM; CC50 (TZM): 38800 nM; IC50 [26]: 9980 nM; IC50 [27]: 400 nM; IC50 [28]: 310 nM; IC50 [29]: 340 nM; fraction unbound at 5 µM [30]: 0.04
NCC(NC(=O)c1ccc(-c2cc(F)c(Cl)c(F)c2)[nH]1)c1ncc(CO)s1 (stereo in doubt),8400,> 25000,17.2,> 25000,> 25000,500,26000,940,37000,310,> 25000,> 25000,600,510,97.4,1.17,520,65,< 10,13300,"IC50 [31]: 500 nM; IC50 [32]: 270 nM; IC50 [33]: 310 nM; IC50 [34]: 320 nM; IC50 [35]: 510 nM; IC50 [36]: 320 nM; CC50 at 72 h [37]: 39500 nM; IC50 [38]: 500 nM; IC50 [39]: 500 nM; IC50 [40]: 600 nM; IC50 [26]: 14100 nM; IC50 ([27]; Human immunodeficiency virus 1, p1054.TC4.1499): 650 nM; IC50 [29]: 330 nM; fraction unbound at 5 µM [30]: 0.1"
